Screens from PubChem.
This is one part of a sample in which hits are shown more often than they occur.
Calb biofilm kill: clotrimazole potentiators killing C. albicans biofilm, primary screen, 4-compound mixtures; 120,000 compounds, 0.02% hits; AID 1242, 2008; C. albicans biofilm persisters + clotrimazole, fluorescence viability; primary screen in compound mixtures of four per well; inhibition, % at 7.6 µM;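 active means inhibition above 30.3% in the primary screen of four-compound pools, then above 30% when the compound was retested; inconclusive means passed the primary limit but could not be retested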;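 further: compounds exposed to preformed 24 h biofilms for 48 h; 0% = untreated biofilm control and 100% = clotrimazole plus chlorhexidine kill blank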
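Incubation: 24 h biofilm formation, then 48 h compound exposure, 37 °C | Material: C. albicans biofilms | Buffer or medium: RPMI/MOPS medium, pH 7.0 | Measured by: 2-h Alamar Blue fluorescence, 535/590 nm excitation/emission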
ROMK mod: ROMK potassium channel modulators, primary screen, cell-based, thallium flux, MLSMR library; ATP-sensitive inward rectifier potassium channel 1 (Homo sapiens), P48048; Tet-inducible ROMK, thallium flux fluorescence; actives lie on both sides; B-score at 10 µM; 130,000 compounds, 2% hits;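 active means signal ratio slope over the read window, or its plate-corrected B-score, at least 3 SD from the plate mean, either direction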;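 further: B-score of the F/F0 ratio slope over 7 to 12 s after thallium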
Target sequence (P48048 whole entry, looked up): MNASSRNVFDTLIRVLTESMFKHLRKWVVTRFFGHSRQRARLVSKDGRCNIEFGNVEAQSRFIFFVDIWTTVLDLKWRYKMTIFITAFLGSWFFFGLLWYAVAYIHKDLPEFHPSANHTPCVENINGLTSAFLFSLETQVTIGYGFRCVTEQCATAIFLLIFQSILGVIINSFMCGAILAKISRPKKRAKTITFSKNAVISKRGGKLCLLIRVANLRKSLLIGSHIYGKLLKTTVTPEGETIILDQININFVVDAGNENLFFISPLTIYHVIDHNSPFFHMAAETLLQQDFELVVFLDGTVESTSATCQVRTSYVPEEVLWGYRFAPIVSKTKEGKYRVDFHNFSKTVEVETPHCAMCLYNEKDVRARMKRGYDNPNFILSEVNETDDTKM
ROMK hit retest: ROMK channel modulator hit retest, confirmation, cell-based, thallium flux, duplicate, resupplied hits. shares compounds with ROMK mod. fluorescence ratio; hits give low values. normalized thallium flux (F/F0 slope) at 10 µM. 3,000 compounds, 54% hits;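 active means Flux at 10 µM at least 3 SD below or above vehicle control mean in one or both replicates; inconclusive means no clear call, values can overlap the other calls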
An asterisk follows results filed as active; ? = inconclusive; · = not tested or not shown.

SMILES	Calb biofilm kill	ROMK mod	ROMK hit retest
COC(=O)c1sccc1Oc1ccc(F)cc1[N+](=O)[O-]	·	0.138	·
COc1ccccc1C(=O)NCCNC(=O)c1ccco1	·	-0.354	0.0765
O=C(Nc1cccc(S(=O)(=O)N2CCCC2)c1)c1ccc2c(c1)OCO2	20.7	·	·
O=C(CN1CCN(C(=O)C2COc3ccccc3O2)CC1)Nc1ccccc1 (configuration not stated)	1.6	·	·
O=C(O)c1cc2c(s1)-c1ccccc1OC2	·	·	?
CC(=O)N1C(=O)C(=C2C=C(C)OC(C)=C2)c2ccccc21	·	·	0.0624*
O=C(CSc1nc2ccccc2[nH]1)N1CCN(c2ccc(F)cc2)CC1	·	0.439	·
Cc1csc(C(=O)O)c1NC(=O)c1cccc([N+](=O)[O-])c1	13.3	1.67	·
COC(=O)[C@@]1(Cc2ccc(F)cc2)[C@H]2c3cc(C(=O)N4CCCC4)n(CCc4ccc(O)c(O)c4)c3C[C@H]2CN1C(=O)c1ccccc1	-0.9	-2.28	?
N#CC1=C(N)Oc2n[nH]c(-c3cccs3)c2C1c1ccco1 (configuration not stated)	·	-3.47*	0.053*
COc1ccc(N=Cc2[nH]c3ccccc3c2O)cc1	-6.8	-1.62	·
CCCN(CCC)C(=O)Nc1cc(Cl)ccc1OC	3.0	·	·
CCSC1(SCC)N=C(N)C2(C#N)C(c3ccc(F)cc3)C12C#N (configuration not stated)	·	·	?
COc1ccc(CNc2nc3ccccc3n2C)c(OC)c1	17.8	-7.63*	0.0771
Cc1cc(C)n(-c2nc3nonc3nc2Nc2cccc(C)c2C)n1	·	-3.89*	0.0534*
CS(=O)(=O)c1cccc(NC(=O)C2CC2)c1	11.5	·	·
CCOc1ccc(CCNC(=O)c2cc3sccc3n2CC)cc1OCC	·	0.757	·
CC(=O)Oc1ccccc1C1OC(=O)c2ccccc2N1C(C)=O (configuration not stated)	·	0.912	0.0867
N#C/C(=C\c1ccc(Cl)c([N+](=O)[O-])c1)c1ccccn1	10.3	-6.93*	0.0532*
O=[N+]([O-])c1ccc(S(=O)(=O)CC(CN2CCOCC2)N2CCOCC2)cc1 (configuration not stated)	9.6	-0.453	·
Cc1cc(C(=O)NCc2ccc(S(N)(=O)=O)cc2)ccc1[N+](=O)[O-]	10.1	-0.159	·
O=C(/C=C/c1cn(CC(O)CN2CCCCC2)c2ccccc12)c1cccs1 (configuration not stated)	9.5	·	·
CCN1C(=O)/C(=C2/Sc3ccccc3N2CC)S/C1=N\c1ncn[nH]1	12.2	0.977	·
Cc1[nH]n(-c2ccc([N+](=O)[O-])cc2)c(=O)c1N=Nc1nc2ccccc2s1	·	0.207	·
CC1(C)C2CC=C(/C=N/NC(=S)Nc3cccnc3)C1C2 (configuration not stated)	8.3	-3.1*	0.0779
SMILES	Calb biofilm kill	ROMK mod	ROMK hit retest
Fc1ccc(-c2cnn3c(-c4cccs4)ccnc23)cc1	15.3	-2.27*	0.063*
N/C(=N\O)c1ccc(Cl)cc1Cl	15.3	-0.0352	·
O=C1N(Cc2cccc(Cl)c2)C[C@@H]2C[C@@H](c3cccn3-c3cccnc3)N3CCC[C@@]123	-0.4	-2.69*	0.0613*
O=C(Cn1nc(CNc2ccc(Cl)cc2)[n+]2c1CCCCC2)c1ccc(Br)cc1	8.8	-3.72*	0.0533*
N#C/C(=C\c1cn(CCOc2ccccc2)c2ccccc12)C(=O)NCc1cccs1	-7.7	0.156	·
CCOC(=O)CSc1nc2c(sc(=S)n2Cc2ccco2)c(=O)n1-c1ccccc1	·	-0.424	·
CN(C)C(=O)c1sccc1Oc1ccc(F)cc1[N+](=O)[O-]	9.8	-0.441	0.0803
Cc1ccc(/C=C2/NC(=O)N(Cc3ccccc3F)C2=O)s1	10.2	-0.938	·
CCCCN(c1ccccc1)S(=O)(=O)c1cccc2cccnc12	14.4	·	·
Cc1cc(NC(=O)/C=C/C(=O)N(CC(=O)NC2CCCC2)c2cccc3ccccc23)no1	16.3	-3.99*	0.0562*
COC(=O)c1cc(C(=O)N2CCN(c3cccc(Cl)c3)CC2)cc([N+](=O)[O-])c1	9.7	3.72*	?
CCc1ccc2[nH]c(=O)c(CN(CC3CCCO3)C(=S)NCc3ccco3)cc2c1 (configuration not stated)	10.8	-1.04	·
Cc1ccc(C)c2[nH]c(=O)c(CN(CC3CCCO3)C(=S)NCc3ccco3)cc12 (configuration not stated)	22.6	-3.52*	?
O=C(/C=C/c1ccncc1)c1ccc2c(c1)OCCO2	25.6	-2.73*	0.0533*
Cc1ccc(NC(=O)c2ccccc2-c2ccccc2C(=O)O)cc1	10.3	0.566	·
Cc1ccc(O)c(C(=O)c2cnn(C(=O)Cc3csc(C)n3)c2)c1	·	-6.7*	0.0784
O=C(/C=N/O)Nc1ccc2sc3ccccc3c2c1	9.9	-2.79*	0.0638*
O=C(/C=C/c1ccc(F)cc1)N1CC[C@@]2(O)CCCC[C@H]2C1	19.3	·	·
COCc1cc(CN2CCCC2)c(O)c2ncccc12	·	0.839	·
